Measurements published in ChEMBL document CHEMBL1629511, “Naphthylchalcones induce apoptosis and caspase activation in a leukemia cell line: The relationship between mitochondrial damage, oxidative stress, and cell death” (Bioorg Med Chem, 2010).
Active and inactive are the calls of the source. The rule behind the calls is not given here.

Assays:
[1] = tested on: L1210; experiment: Cytotoxicity against mouse L1210 cells after 24 hrs by MTT assay in presence of superoxide dismutase; type: functional, cell-based; conditions: L1210, 24 h
In short: (§1)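 L1210 cells at 1 × 10⁵/well were exposed for 24 h to 1–100 µM compound together with catalase 5000 U/ml, SOD 250 U/ml or Trolox 200 µM. Additive-only controls were run in parallel. Viability was read by MTT (2 h, formazan in DMSO, A540) in triplicate.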

[2] = tested on: L1210; experiment: Cytotoxicity against mouse L1210 cells after 24 hrs by MTT assay; type: functional, cell-based; conditions: L1210, 24 h
In short: (§2)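 MTT assay on L1210 or CEM cells grown in DMEM with 10% heat-inactivated FBS. Cells were seeded at 1 × 10⁵/well for 24 h or 5 × 10⁴/well for 48 h, in triplicate, with 1–100 µM compound (DMSO ≤1%). MTT was added for 2 h at 37 °C, formazan dissolved in DMSO, and A540 read. IC50 came from a Hill concentration–response fit.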

[3] = tested on: L1210; experiment: Induction of lipid peroxidation in mouse L1210 cells at IC50 concentration after 24 hrs by TBARS method; type: functional, cell-based
In short: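 Homogenates came from 4 × 10⁶ L1210 cells after 24 h treatment. 400 µg protein was mixed with 60 mM Tris–HCl pH 7.4, 0.1 mM DPTA, TCA and 0.73% TBA, boiled 2 h, cooled and centrifuged. A535 was converted to nmol TBARS per µg protein using the MDA extinction coefficient.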

[4] = tested on: L1210; experiment: Induction of apoptosis in mouse L1210 cells assessed as decrease in intracellular ATP concentration at IC50 concentration measured up to 24 hrs; type: functional, cell-based
In short: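 Intracellular ATP: 1 × 10⁶ L1210 cells were treated for up to 24 h. Extracts were made in 1.25% trichloroacetic acid, kept on ice 30 min, neutralized with 1 M Tris–acetate pH 7.5 and centrifuged. Luciferin–luciferase bioluminescence was read and normalized to the cell death percentage over the incubation.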

[5] = tested on: L1210; experiment: Cytotoxicity against mouse L1210 cells after 24 hrs by MTT assay in presence of catalase; type: functional, cell-based; conditions: L1210, 24 h; in short: as §1
[6] = tested on: L1210; experiment: Induction of apoptosis in mouse L1210 cells assessed as increase in glutathione S-transferase activity at IC50 concentration measured after 24 hrs; type: functional, cell-based
In short: (§3)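 Homogenates came from 6 × 10⁶ L1210 cells after 24 h treatment. GPx was measured with 150 µg protein as NADPH loss at 340 nm. Catalase followed Aebi with 60 µg protein. GST was measured as the GSH–CDNB conjugate at 340 nm. Activities were protein-normalized and given as % of control.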

[7] = tested on: L1210; experiment: Induction of apoptosis in mouse L1210 cells assessed as increase in total glutathione level at IC50 concentration measured after 24 hrs; type: functional, cell-based
In short: (§4)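 Homogenates came from 3 × 10⁶ L1210 cells after 24 h treatment (phosphate/NaCl/Triton lysis, sonication, 10,000 rpm spin). Total glutathione was measured by the glutathione reductase recycling method (50 µg protein, 75 µM DTNB, 120 µM NADPH, 4 U/ml GR) at 405 nm against a GSH standard. GSSG = (TG − GSH)/2. Values were protein-normalized and given as % of control.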

[8] = tested on: L1210; experiment: Induction of apoptosis in mouse L1210 cells assessed as DNA fragmentation at IC50 concentration after 24 hrs by agarose gel electrophoresis analysis; type: functional, cell-based
In short: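 3 × 10⁶ L1210 cells were treated for 24 h, washed with cold PBS, then lysed in EDTA/Tris pH 8.0/NP-40/proteinase K buffer at 50 °C for 2 h. DNA was ethanol-precipitated, washed, treated with RNase A at 37 °C for 1 h and resolved by agarose gel electrophoresis beside a size standard.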

[9] = tested on: L1210; experiment: Cytotoxicity against mouse L1210 cells after 24 hrs by MTT assay in presence of Trolox; type: functional, cell-based; conditions: L1210, 24 h; in short: as §1
[10] = tested on: L1210; experiment: Induction of ROS production in mouse L1210 cells at IC50 concentration after 4 hrs
[11] = tested on: L1210; experiment: Induction of apoptosis in mouse L1210 cells assessed as increase in GSSG level at IC50 concentration measured after 24 hrs; type: functional, cell-based; in short: as §4
[12] = tested on: L1210; experiment: Induction of apoptosis in mouse L1210 cells assessed as decrease in mitochondrial membrane potential at IC50 concentration after 4 hrs using JC-1 staining by spectrofluorimetric analysis; type: functional, cell-based
In short: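 L1210 cells at 5 × 10⁵/well were treated for 4 h, then stained with JC-1 (10 µg/ml) for 20 min at 37 °C, washed and resuspended in PBS. Fluorescence was read with excitation at 488 nm and emission at 590/527 nm. The red/green ratio is expressed relative to control (100%).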

[13] = tested on: CCRF-CEM; experiment: Cytotoxicity against human CEM cells after 24 hrs by MTT assay; type: functional, cell-based; in short: as §2
[14] = tested on: L1210; experiment: Cytotoxicity against mouse L1210 cells after 48 hrs by MTT assay; type: functional, cell-based; conditions: L1210, 48 h; in short: as §2
[15] = tested on: L1210; experiment: Cytotoxicity against mouse L1210 cells after 72 hrs by MTT assay; type: functional, cell-based; conditions: L1210, 72 h
[16] = tested on: L1210; experiment: Induction of apoptosis in mouse L1210 cells assessed as increase in GSH level at IC50 concentration measured after 24 hrs; type: functional, cell-based; in short: as §4
[17] = tested on: CCRF-CEM; experiment: Cytotoxicity against human CEM cells after 48 hrs by MTT assay; type: functional, cell-based; in short: as §2
[18] = tested on: CCRF-CEM; experiment: Cytotoxicity against human CEM cells after 72 hrs by MTT assay; type: functional, cell-based
[19] = tested on: L1210; experiment: Induction of apoptosis in mouse L1210 cells assessed as increase in glutathione reductase activity at IC50 concentration measured after 24 hrs; type: functional, cell-based
[20] = tested on: L1210; experiment: Induction of apoptosis in mouse L1210 cells assessed as increase in catalase activity at IC50 concentration measured after 24 hrs; type: functional, cell-based; in short: as §3
[21] = tested on: L1210; experiment: Induction of apoptosis in mouse L1210 cells assessed as increase in glutathione peroxidase activity at IC50 concentration measured after 24 hrs; type: functional, cell-based; in short: as §3
[22] = tested on: L1210; experiment: Induction of apoptosis in mouse L1210 cells assessed as increase in caspase 3 activity at IC50 concentration after 2 to 4 hrs; type: functional, cell-based
In short: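 3 × 10⁶ L1210 cells were treated for 2 or 4 h at 37 °C, then lysed in HEPES pH 7.4 buffer with protease inhibitors, CHAPS and DTT. Extract (50 µg protein) was incubated with 10 µM Ac-DEVD-AMC for 2 h at 37 °C. AMC fluorescence was read at ex 380/em 465 nm, blank-subtracted, and expressed per hour per µg protein (Lowry).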

SMILES: O=C(/C=C/c1cccc([N+](=O)[O-])c1)c1ccc2ccccc2c1
- IC50 [1]: 20 µM
- IC50 [2]: 24 µM
- Activity [3]: Active
- Activity [4]: Active
- IC50 [5]: 45 µM
- Activity [6]: Active
- Activity [7]: Active
- Activity [8]: Active
- IC50 [9]: 20 µM
- Activity [10]: Active
- Activity [11]: Active
- Activity [12]: Active
- IC50 [13]: 11 µM
- IC50 [14]: 13 µM
- IC50 [15]: 14 µM
- Activity [16]: inactive
- IC50 [17]: 11 µM
- IC50 [18]: 4 µM
- Activity [19]: Active
- Activity [20]: inactive
- Activity [21]: Active
- Activity [22]: Active

SMILES: O=C(/C=C/c1ccccc1)c1ccc2ccccc2c1
- IC50 [1]: 31 µM
- IC50 [2]: 37 µM
- Activity [3]: Active
- Activity [4]: Active
- IC50 [5]: 58 µM
- Activity [6]: Active
- Activity [7]: Active
- Activity [8]: Active
- IC50 [9]: 39 µM
- Activity [10]: Active
- Activity [11]: Active
- Activity [12]: inactive
- IC50 [13]: 12 µM
- IC50 [14]: 20 µM
- IC50 [15]: 17 µM
- Activity [16]: Active
- IC50 [17]: 14 µM
- IC50 [18]: 5 µM
- Activity [19]: Active
- Activity [20]: inactive
- Activity [21]: Active
- Activity [22]: Active

SMILES: O=C(/C=C/c1cccc(Cl)c1)c1ccc2ccccc2c1
- IC50 [1]: 30 µM
- IC50 [2]: 38 µM
- Activity [3]: Active
- Activity [4]: Active
- IC50 [5]: 51 µM
- Activity [6]: Active
- Activity [7]: Active
- Activity [8]: Active
- IC50 [9]: 34 µM
- Activity [10]: Active
- Activity [11]: Active
- Activity [12]: Active
- IC50 [13]: 11 µM
- IC50 [14]: 23 µM
- IC50 [15]: 10 µM
- Activity [16]: inactive
- IC50 [17]: 12 µM
- IC50 [18]: 6 µM
- Activity [19]: Active
- Activity [20]: inactive
- Activity [21]: Active
- Activity [22]: Active
